These results are taken from ChEMBL document CHEMBL2034856, “Synthesis and evaluation of 11β-(4-substituted phenyl) estradiol analogs: transition from estrogen receptor agonists to antagonists” (Bioorg Med Chem, 2012).

What is called Ki is a measure of affinity in units of concentration, obtained from inhibition or displacement.

For experiment [1], the target named is T1, Estrogen receptor (Bos taurus) (UniProt P49884).
T1 sequence (whole entry): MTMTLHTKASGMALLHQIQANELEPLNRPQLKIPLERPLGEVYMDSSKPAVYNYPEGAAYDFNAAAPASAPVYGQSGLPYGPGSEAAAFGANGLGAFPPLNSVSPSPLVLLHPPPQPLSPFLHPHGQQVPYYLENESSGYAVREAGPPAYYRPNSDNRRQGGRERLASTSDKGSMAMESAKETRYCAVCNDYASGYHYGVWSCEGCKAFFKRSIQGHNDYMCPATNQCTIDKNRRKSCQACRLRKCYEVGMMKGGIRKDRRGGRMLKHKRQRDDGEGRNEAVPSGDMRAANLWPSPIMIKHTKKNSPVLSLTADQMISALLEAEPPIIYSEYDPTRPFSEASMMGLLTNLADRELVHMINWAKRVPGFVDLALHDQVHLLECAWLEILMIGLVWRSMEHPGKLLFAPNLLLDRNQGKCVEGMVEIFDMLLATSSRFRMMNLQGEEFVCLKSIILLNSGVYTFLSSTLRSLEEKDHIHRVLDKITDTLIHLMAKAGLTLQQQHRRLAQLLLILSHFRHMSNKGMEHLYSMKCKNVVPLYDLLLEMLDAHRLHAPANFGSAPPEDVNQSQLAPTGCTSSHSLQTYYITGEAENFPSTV
Nature of the experiment: Displacement of [3H]estradiol from calf cytosolic ER relative to estradiol.

Experiment [2] has as its target Estrogen receptor beta (Homo sapiens) (UniProt Q92731). Briefly: Displacement of [3H]estradiol from human ERbeta LBD expressed in Escherichia coli. Background: In a radioligand displacement assay an active substance lowers the binding of a labelled ligand.
The next experiment deals with T2, Estrogen receptor (Homo sapiens, UniProt P03372).
T2 sequence (P03372 whole entry): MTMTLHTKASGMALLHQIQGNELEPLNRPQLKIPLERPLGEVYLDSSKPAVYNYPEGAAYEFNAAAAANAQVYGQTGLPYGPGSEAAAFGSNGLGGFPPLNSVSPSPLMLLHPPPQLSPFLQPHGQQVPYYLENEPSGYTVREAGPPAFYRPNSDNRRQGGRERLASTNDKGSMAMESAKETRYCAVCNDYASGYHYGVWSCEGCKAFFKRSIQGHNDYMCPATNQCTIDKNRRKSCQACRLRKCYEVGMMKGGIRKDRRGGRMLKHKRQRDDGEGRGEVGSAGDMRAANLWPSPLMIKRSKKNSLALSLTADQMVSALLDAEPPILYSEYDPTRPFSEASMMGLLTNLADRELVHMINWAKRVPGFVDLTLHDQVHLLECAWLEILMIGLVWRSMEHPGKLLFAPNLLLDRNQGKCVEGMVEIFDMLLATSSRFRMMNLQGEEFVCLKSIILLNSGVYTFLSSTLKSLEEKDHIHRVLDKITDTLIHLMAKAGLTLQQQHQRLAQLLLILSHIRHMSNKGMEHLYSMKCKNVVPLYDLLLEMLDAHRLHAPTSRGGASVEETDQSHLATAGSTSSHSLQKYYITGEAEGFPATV
Briefly: Antagonist activity at Estrogen receptor expressed in human Ishikawa cells assessed as inhibition of estradiol-induced increase in alkaline phosphatase after 3 days by spectrophotometry. The class given is functional, cell-based. The method, boiled down: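 Ishikawa cells were grown in phenol red-free, charcoal-stripped bovine serum medium. Compounds at 10−6 to 10−12 M were tested against 10−9 M E2 for 3 days. Ki came from curve fitting. At least 3 experiments were run in duplicate.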

The target in experiment [3] is T3, Estrogen receptor (Homo sapiens) (UniProt P03372).
T3 sequence (whole entry): T2 sequence (P03372 whole entry)
Briefly: Agonist activity at Estrogen receptor expressed in human Ishikawa cells assessed as induction of alkaline phosphatase after 3 days by spectrophotometry relative to estradiol. The class given is functional, cell-based. In short, it runs like this: (§1)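 Ishikawa endometrial adenocarcinoma cells were grown in phenol red-free medium with charcoal-stripped bovine serum, with steroids across at least 6 orders of magnitude, for 3 days. Cells were then washed and freeze-thawed, and alkaline phosphatase was read kinetically as p-nitrophenol at 405 nm from 5 mM p-nitrophenyl phosphate at pH 9.8. RSA is the ratio of 1/EC50 versus E2 ×100, from curve fitting. At least 3 experiments were run in duplicate.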

The target in experiment [4] is T3, Estrogen receptor (Homo sapiens). Briefly: Mixed agonist and antagonist activity at Estrogen receptor expressed in human Ishikawa cells assessed as induction of alkaline phosphatase after 3 days by spectrophotometry relative to estradiol. The class given is functional, cell-based. The arrangement: scale not given: the % may be the effect or the level left. The method, boiled down:
as §1

Estrogen receptor beta (Homo sapiens), sequence (Q92731 whole entry, the tested form may be a part): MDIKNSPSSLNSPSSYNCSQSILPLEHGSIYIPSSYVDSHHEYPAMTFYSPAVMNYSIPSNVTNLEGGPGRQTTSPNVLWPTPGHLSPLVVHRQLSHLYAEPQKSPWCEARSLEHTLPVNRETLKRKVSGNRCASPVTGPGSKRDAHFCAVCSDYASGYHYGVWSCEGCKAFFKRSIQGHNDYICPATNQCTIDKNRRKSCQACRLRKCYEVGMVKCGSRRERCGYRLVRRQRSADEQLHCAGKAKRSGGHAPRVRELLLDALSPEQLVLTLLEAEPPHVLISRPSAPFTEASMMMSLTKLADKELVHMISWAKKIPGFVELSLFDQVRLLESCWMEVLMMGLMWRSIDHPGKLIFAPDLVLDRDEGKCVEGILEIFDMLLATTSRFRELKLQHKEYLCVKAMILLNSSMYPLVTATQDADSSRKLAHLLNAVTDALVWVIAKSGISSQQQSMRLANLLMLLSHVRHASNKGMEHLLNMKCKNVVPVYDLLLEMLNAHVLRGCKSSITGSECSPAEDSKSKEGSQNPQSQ

Turning to `N#CC(=C(c1ccc(O)cc1)c1ccc(O)cc1)c1ccc(O)cc1`, the RBA in experiment [1] was determined as 166%.
In experiment [2], `C[C@]12C[C@H](c3ccc(OCCCCCS(=O)(=O)C(F)(F)C(F)(F)F)cc3)[C@@H]3c4ccc(O)cc4CC[C@H]3[C@@H]1CC[C@@H]2O` displayed an RBA of 27%. In addition, the Ki at Estrogen receptor was determined as 5.3 nM.
On to `CO[C@H]1C[C@]2(C)[C@@H](O)CC[C@H]2[C@@H]2CCc3cc(O)ccc3[C@H]21`, for which the RSA in experiment [3] is 76%.
For `C[C@]12C[C@H](c3ccc(O)cc3)[C@@H]3c4ccc(O)cc4CC[C@H]3[C@@H]1CC[C@@H]2O`, the RSA in experiment [3] was found to be 17%. The RBA in experiment [2] came to 41%.
Regarding `COc1ccc([C@H]2C[C@]3(C)[C@@H](O)CC[C@H]3[C@@H]3CCc4cc(O)ccc4[C@H]32)cc1`, in experiment [4], the Activity amounted to 35%.
Regarding `C=C[C@H]1C[C@]2(C)[C@@H](O)CC[C@H]2[C@@H]2CCc3cc(O)ccc3[C@H]21`, the RSA in experiment [3] amounted to 70%.
Regarding `CN(C)CCOc1ccc([C@H]2C[C@]3(C)[C@@H](O)CC[C@H]3[C@@H]3CCc4cc(O)ccc4[C@H]32)cc1`, the RBA in experiment [2] turned out to be 17%.
The compound `COc1ccc(/C(=C(/C#N)c2ccc(O)cc2)c2ccc(O)cc2)cc1` yielded an RBA in experiment [1] of 17%.
`C[C@]12C[C@H](c3ccc(OCCOCCOCCn4cc(CNC5=CC(=O)c6ccccc6C5=O)nn4)cc3)[C@@H]3c4ccc(O)cc4CC[C@H]3[C@@H]1CC[C@@H]2O`: the Ki at Estrogen receptor came out at 1.1 nM.
